Bioassay records: PubChem, The Scripps Research Institute Molecular Screening Center
Compounds with a hit are over-represented: about 1.9% of the library has one in this group of screens.
CHRM5 antagonist = human M5 muscarinic receptor antagonists, primary screen, CHO cells, Fluo-8 calcium fluorescence; actives 0.59% (n = 360,000); inhibition, % at 3 µM; CHO-hM5 cells, ACh EC80;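 active means inhibition above a per-plate cutoff, the mean of that plate's test compounds plus 3 SD, cut at about 27% in these data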
CHRM5 agonist = human M5 muscarinic receptor agonists, primary screen, CHO-K1 cells, Fluo-8 calcium fluorescence | Muscarinic acetylcholine receptor M5 (Homo sapiens), P08912 | actives 0.19% (n = 360,000) | CHO-K1 hM5 cells; 0% DMSO wells, 100% maximal acetylcholine response | activation, % at 3 µM;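 active means activation above the run's mean over test compounds plus 3 SD, cut at about 23% in these data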;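 further: signal is peak over basal fluorescence ratio across the kinetic read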
CHRM4 agonist = human M4 muscarinic receptor agonists, primary screen, CHO-K1 cells, Fluo-8 calcium fluorescence. Muscarinic acetylcholine receptor M4 (Homo sapiens), P08173. CHO-K1 hM4/Gqi5; vehicle 0%, full acetylcholine response 100%. activation, % at 3 µM. actives 0.14% (n = 360,000);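 active means activation above the run mean over all test wells plus 3 SD, cut at about 32% in these data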;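 further: peak over basal fluorescence ratio per well then scaled between controls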
Target sequence (P08173 whole entry, looked up): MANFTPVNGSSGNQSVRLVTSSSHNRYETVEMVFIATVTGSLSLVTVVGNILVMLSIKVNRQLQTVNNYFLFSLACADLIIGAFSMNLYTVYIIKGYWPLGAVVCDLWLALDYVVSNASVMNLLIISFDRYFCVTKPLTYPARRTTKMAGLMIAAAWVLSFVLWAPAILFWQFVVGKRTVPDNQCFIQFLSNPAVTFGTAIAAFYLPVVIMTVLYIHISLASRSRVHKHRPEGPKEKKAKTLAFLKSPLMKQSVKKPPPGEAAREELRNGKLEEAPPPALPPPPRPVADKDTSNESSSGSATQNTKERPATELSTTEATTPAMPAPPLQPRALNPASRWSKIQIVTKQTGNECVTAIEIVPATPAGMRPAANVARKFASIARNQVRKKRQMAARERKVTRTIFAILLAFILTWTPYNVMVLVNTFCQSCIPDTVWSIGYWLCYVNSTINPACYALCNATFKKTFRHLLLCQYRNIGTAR
M5 PAM = human M5 muscarinic receptor positive allosteric modulators, primary screen, CHO-K1 cells, Fluo-8 calcium fluorescence; CHO-K1 hM5, ACh EC20 PAM; 0% = ACh EC20, 100% = ACh EC100; AID 624038, 2012; activation, % at 3 µM; actives 0.3% (n = 360,000);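 active means activation above the run cutoff, the mean activation of all test compounds plus 3 SD, cut at about 18% in these data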
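System: CHO-K1 cell line with stable human muscarinic M5 receptor expression | Also added: EC20 acetylcholine as agonist stimulus | Compound: One concentration, 3 µM final (nominal) | Timing: Fluo-8 loading 80 min at 37 °C plus 30 min room temperature | Measured by: Fluo-8 calcium dye fluorescence, kinetic read | Read-out basis: % activation, ACh-normalized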
CHRM4 antagonist = human M4 muscarinic receptor antagonists, primary screen, CHO cells, Fluo-8 calcium fluorescence; actives 0.73% (n = 360,000); CHO-hM4 cells, ACh EC80; AID 624125, 2012; inhibition, % at 3 µM;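 active means inhibition above its plate's cutoff, the mean inhibition of sample wells plus 3 SD, cut at about 27% in these data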
CHRM4 PAM = human M4 muscarinic receptor positive allosteric modulators, primary screen, CHO-K1 cells, Fluo-8 calcium fluorescence | CHO-K1 hM4/Gqi5, ACh EC20; 0% = ACh EC20, 100% = maximal ACh | actives 0.4% (n = 360,000) | activation, % at 3 µM | Muscarinic acetylcholine receptor M4 (Homo sapiens), P08173;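 active means activation above its plate's cutoff, the mean activation of sample wells plus 3 SD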
Numbers stand for hits; - = inactive.

SMILES	CHRM5 antagonist	CHRM5 agonist	CHRM4 agonist	M5 PAM	CHRM4 antagonist	CHRM4 PAM
CC(NC(=O)/C=C/c1ccccc1)c1ccccc1 (stereo not drawn)	-	31	-	-	-	-
CCCCc1nc(N)c(C#N)c(-c2ccco2)c1CCC	-	-	-	-	-	-
CCOC(=O)c1ccccc1Cc1nc2ccccc2c(=O)[nH]1	44	-	-	-	-	-
CC(C)C(C(=O)Nc1ccccc1F)N1C(=O)c2ccccc2C1=O (stereo not drawn)	-	-	-	20	-	-
O=C(NNC(=O)c1cc2ccccc2oc1=O)c1ccccc1	-	-	-	-	-	-
Cc1cccc(C)c1NC(=O)C(c1ccc(C(F)(F)F)cc1)n1c(=O)c(-c2ccccc2)nc2ccccc21 (stereo not drawn)	-	-	-	-	-	-
C=Cc1cccc(NC(=O)COc2ccccc2)c1	-	-	-	18	-	-
Cc1ccc2c(c1)C(c1ccc(F)cc1)N(C(=O)c1ccccc1Br)CC(=O)N2 (stereo not drawn)	-	-	-	-	66	-
CCN(CC)CC#CCC(O)(c1ccccc1)C1CCCCC1 (stereo not drawn)	72	-	-	-	76	-
C=CC(=O)N=c1sc2ccccc2n1-c1ccccc1	-	-	-	-	-	-
CCOc1cc(-c2noc(CCC(=O)NCC3CCCO3)n2)ccc1OC (stereo not drawn)	-	-	-	-	-	-
Cc1ccc2c(c1)[C@H]1[C@H](CO2)[C@H](c2ccccc2)[C@]2(C)C(=O)N(Cc3ccc(F)cc3)CC(=O)N12	-	24	-	-	-	-
CCCOc1ccc(OC(=O)c2ccc(Br)o2)cc1	-	-	76	-	-	-
CCN(CC)S(=O)(=O)c1cccc(NC(=O)/C=C/c2cccc([N+](=O)[O-])c2)c1	32.5	-	-	-	-	-
Cc1cc(C)nc(Nc2ccc(Cl)cc2C)n1	-	-	-	-	-	-
COc1ccc(-c2sc3cc4c(cc3c2C#Cc2ccc(N)cc2)OCO4)cc1	-	26	-	-	-	-
C#CCOc1ccc(C2C3=C(COC3=O)Nc3cc4c(cc32)OCO4)cc1OC (stereo not drawn)	-	-	-	-	-	22.0
CC(C)(C)C(=O)NC(C(N)=O)=C(Cl)Cl	-	-	-	-	-	-
O=C(c1[nH]c(C(F)(F)F)nc1-c1ccccc1)N1CCN(c2ccccc2)CC1	-	-	-	-	-	-
CN(C)CCCNc1oc(-c2ccc(Cl)cc2)nc1S(=O)(=O)c1ccccc1	-	-	-	-	-	-
COc1ccc(-n2c(/C=C(\C)O)nc(=O)c3c(C)cc(C)nc32)cc1	-	-	-	-	-	34
Cc1ccccc1NC(=O)C(Cl)=C(Cl)Cl	-	-	-	-	-	-
CCN1CCN(c2nc3c(C)cccn3c(=O)c2/C=C(\C#N)S(=O)(=O)c2ccccc2)CC1	-	-	-	-	-	-
O=C1C(=O)N(CCN2CCOCC2)C(c2ccncc2)/C1=C(/O)c1ccc2c(c1)OCO2 (stereo not drawn)	-	-	-	-	-	-
CCOC(=O)C1CCCN(c2nc3ccccc3nc2C(C#N)C(=O)OC(C)C)C1 (stereo not drawn)	-	-	-	-	-	20.9
SMILES	CHRM5 antagonist	CHRM5 agonist	CHRM4 agonist	M5 PAM	CHRM4 antagonist	CHRM4 PAM
OC(c1ccccc1)(c1ccccc1)C1CCN(CCCOc2cccc(OC(F)(F)F)c2)CC1	-	-	-	-	32	-
COC1C(=O)CCC2(CO2)C1(O)C1(C)OC1CC=C(C)C (stereo not drawn)	-	-	-	-	-	-
Nc1cccc(NC(=O)CN2CCOCC2)c1	-	-	-	-	-	-
COCCN(C(=O)c1cc2c(s1)CCCCC2)c1c(N)n(Cc2ccccc2)c(=O)[nH]c1=O	-	-	-	-	-	-
O=C(CCN1C(=O)S/C(=C/c2ccc(F)cc2)C1=O)Nc1ccc(O)c(C(=O)O)c1	-	-	-	-	-	-
CC1(C)Cc2c(sc3nc(N/N=C/c4ccccc4)[nH]c(=O)c23)CO1	-	-	-	25	-	-
COc1ccccc1-n1c(-c2ccccc2)c[n+]2c1CCc1ccccc1-2	31	-	-	-	34	-
COc1ccc(-n2nc(C(=O)NCC(=O)NCCCN3CCC(C)CC3)c3ccccc3c2=O)cc1Cl	-	-	-	-	-	-
CNc1sc(C(=O)c2cccs2)c(N)c1-c1nc2ccccc2s1	-	-	-	-	34	-
Cc1cccc(NC(=S)Nc2c(C)n(C)n(-c3ccccc3)c2=O)c1C	-	-	-	-	-	-
CN(C)c1ccc(C(=O)OCC(=O)NC2CCCCC2)cc1	-	-	-	34.9	-	-
COC(=O)c1cnn(-c2ccccc2)c1C(OC)OC	-	-	-	22	-	-
CCNc1nc(NC(C)C)nc(NS(=O)(=O)c2ccc(N)cc2)n1	-	-	-	-	-	30
Cc1cc(/C=C2\NC(=O)NC2=O)c(C)n1-c1cccnc1	-	-	-	-	-	-
COc1ccc(-c2csc(NC(=O)c3ccccc3NS(=O)(=O)c3ccc(C)cc3)n2)cc1	33	-	-	-	-	-
CCCCCc1ccc(OCCOCCn2c[n+](C)c3ccccc32)c(CCCCC)c1	-	-	-	-	58	-
c1ccc(Cn2nnnc2-c2ccco2)cc1	-	-	-	-	-	37
COc1cc(C2C=C(C34CC5CC(CC(C5)C3)C4)NC(=S)N2)cc(OC)c1OC (stereo not drawn)	-	-	-	-	-	-
Cc1ccc(-c2cc(-c3ccccc3)nc(N(C)N)n2)cc1	-	-	-	-	-	-
O=C1NC(=O)C2(N1)c1ccccc1-c1ccccc12	-	-	-	-	-	-
CCCNC(=O)c1ccccc1NS(=O)(=O)c1ccc(OC)c(OC)c1	-	-	-	-	-	-
O=C(CCl)NC(Cc1ccccc1)C(=O)OCC(=O)c1ccc(-c2ccccc2)cc1 (stereo not drawn)	-	-	-	-	27	-
O=C(COc1ccc(C(F)(F)F)cc1[N+](=O)[O-])Nc1cccc(C(F)(F)F)c1	-	-	-	-	-	30
